Laboratory results as given in paper PMC9624299 (ACS chemical biology, 2022).

Tests used:
[1] = system: T98G cells; experiment: Cell viability assay; type: cell-based, human; conditions: for cytotoxicity (in words) / IC50: T98G
In short: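 T98G cells were cultured in EMEM/10% FBS/1% pen-strep at 37 °C, 5% CO2, seeded and allowed to adhere. Where indicated, cells were pretreated 3 h with the MGMT inhibitor O6BG. Test compound was then added in DMSO (1% final). After 7 days, viability was read by Alamar Blue, with raptinal 20 μM as dead control; n ≥ 3, SEM.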

[2] = system: U87 cells; experiment: Cell viability assay; type: cell-based, human; conditions: 7 days; for cytotoxicity (in words): U87; for IC50: U87, no MGMT expression, MGMT(−)/MMR(+), Alamar Blue
In short: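 Cells were cultured in EMEM with 10% FBS and 1% pen-strep (37 °C, 5% CO2), seeded and allowed to adhere 3 h. Test compound was added in DMSO (1% final). After 7 days of incubation, viability was read by Alamar Blue, with raptinal 20 μM as dead control. IC50 taken from dose–response curves; n ≥ 3, SEM.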

[3] = BBB permeability; type: in vivo, CD-1 IGS mice; conditions: mice, 25 mg/kg IV, 15 min
In short: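 CD-1 IGS mice received 25 mg/kg by lateral tail vein in 5% DMSO, 10% Tween-20 and 85% SBE-βCD (30% w/v in water), and were killed at 15 min. Blood was taken, then mice were saline-perfused. Serum was acidified with 8.5% H3PO4. Brains were acidified (0.3% H3PO4), frozen, homogenised and centrifuged. Levels were measured by LC–MS/MS and used for brain:serum ratio; ≥3 mice/cohort.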

[4] = system: GBM; conditions: intracranial murine model of GBM; cited from earlier work
[5] = system: GBM cell lines; experiment: Cell viability assay; type: cell-based; conditions: 7 days
In short: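 Panel lines were seeded and allowed to adhere 3 h, then dosed with test compound in DMSO (1% final) and incubated at 37 °C, 5% CO2 for 7 days. Viability was read by Alamar Blue, with raptinal 20 μM as dead control. IC50 values are from n ≥ 3, SEM.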

[6] = Hydrolytic stability studies; type: physicochemical; conditions: for hydrolytic stability, percentage of prodrug remaining after 2 h: HPLC
In short: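 Compound (100 μM) was incubated in PBS at 37 °C, pH 7.4 (also pH 7 and 8). Aliquots taken at set time points were analysed by HPLC. Peak areas were compared with t0 to give percent prodrug remaining, including at 2 h.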

[7] = system: linearized pBR322 DNA; experiment: DNA cross-linking/alkylation assay; type: biochemical; conditions: linearized pBR322 DNA 150 ng, 37 °C, Tris pH 8.5, 15 h, agarose gel
In short: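 pBR322 was linearised with EcoRI, purified and taken up in 10 mM Tris-Cl pH 8.5. DNA (150 ng) was incubated with test compound (DMSO, 5% v/v) at 37 °C for 15 h. Cisplatin and MMS served as positive controls. Samples were denatured 15 min at 4 °C in NaOH-containing sucrose/bromophenol blue buffer (no NaOH for non-denatured controls). Gels were run on 1% neutral agarose with ethidium bromide in TBE, 124 V, 1 h.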

[8] = system: RKO cells; experiment: Cell viability assay, RKO colon cancer; type: cell-based
[9] = aqueous solution, PBS, pH 7.4, 37 °C; cited from earlier work
[10] = system: D341 Med cells; experiment: Cell viability assay, D341 Med medulloblastoma; type: cell-based; conditions: Homo sapiens, 168 h
In short: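 D341 Med medulloblastoma cells were grown in EMEM with 20% FBS and 1% pen-strep (37 °C, 5% CO2). Cells were seeded and compound was added in DMSO (1% final) after 3 h. Incubation lasted 7 days, and viability was read by Alamar Blue, with raptinal 20 μM as dead control.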

[11] = system: U118MG cells; experiment: Cell viability assay, U118MG; type: cell-based; conditions: MGMT-expressing
[12] = Assessment of hematological toxicity; type: in vivo, CD-1 IGS mice; conditions: mice, single 125 mg/kg IV dose, 7 days
[13] = system: Escherichia coli WP2 uvrA pKM101 strain; experiment: Ames test, WP2 uvrA pKM101; type: cell-based; conditions: 30 μM
In short: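 E. coli WP2 uvrA pKM101 tester strain was run in the 96-well microplate version of the Ames test following the kit maker's instructions. Test compound was added at the indicated concentrations.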

[14] = system: HCT116 cells; experiment: Cell viability assay, HCT116; type: cell-based
In short: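 HCT116 cells were grown in RPMI with 10% FBS and 1% pen-strep (37 °C, 5% CO2), seeded and allowed to adhere. Cells were tested with or without O6BG pretreatment. Test compound was added in DMSO (1% final) after 3 h. After 7 days, viability was read by Alamar Blue, with raptinal 20 μM as dead control.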

[15] = cited from earlier work
[16] = system: GL261 cells; experiment: Quantitation of O6-guanine DNA adducts in cells; type: cell-based, mouse; conditions: 100, 300 or 500 μM, 8 h, LC–MS/MS
In short: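 GL261 cells were plated at 1 × 10^6 per well and exposed to test compound at 100, 300 or 500 μM (1% DMSO) for 8 h. Genomic DNA was extracted, then precipitated with sodium acetate and ethanol. DNA (10 μg) was hydrolysed to deoxynucleosides (37 °C, 6 h). O6-alkyl-dG was quantified by LC–MS/MS against a synthetic standard; n ≥ 3.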

[17] = system: glioblastoma; conditions: GBM patients, TMZ added to RT; cited from earlier work
[18] = system: A172 cells; experiment: Quantitation of O6-guanine DNA adducts in cells; type: cell-based; conditions: A172, MGMT-negative; LC–MS/MS
[19] = system: Salmonella typhimurium TA100 strain; experiment: Ames test, TA100; type: cell-based; conditions: 30 μM, 5 days, no S9 activation, wells per 96
In short: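 TA100 S. typhimurium was grown overnight, then dispensed into 96-well plates (microplate Ames format) with test compound, growth medium and colorimetric indicator, without S9 activation. Plates were incubated 5 days, and the number of wells per plate showing revertant growth was scored by colour change.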

[20] = system: GL261 MGMT+ cells; experiment: Cell viability assay, GL261 MGMT+; type: cell-based, mouse
[21] = system: D54 cells; experiment: Quantitation of O6-guanine DNA adducts in cells; type: cell-based; conditions: D54, MGMT-negative; LC–MS/MS
[22] = system: GL261 cells; experiment: Cell viability assay, GL261; type: cell-based; conditions: Mus musculus, GL261, 168 h
In short: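 Cells were grown in DMEM with 10% FBS and 1% pen-strep at 37 °C, 5% CO2, seeded and allowed to adhere. After 3 h, test compound was added in DMSO (1% final). Cells were incubated 7 days, and viability was assessed by Alamar Blue, with raptinal 20 μM as dead control.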

[23] = same schedule (once-per-day over five days); cited from earlier work
[24] = high MGMT expression, MGMT(+)/MMR(+), 7 days, Alamar Blue

**Q.** Which “cytotoxicity (in words)” value ([1]; 7 days) does the source give for `NC(=O)c1ncn2c(=O)[nH]nnc12` [Compound 1] here?
**A.** unable to induce cell death

**Q.** What about the “cytotoxicity (in words)” value [2] of the same compound?
**A.** unable to induce cell death

**Q.** What does the source list for `CCn1nnc2c(C(N)=O)ncn2c1=O` [Compound 2]?
**A.** cytotoxicity (in words) ([1]; 7 days): much less active than TMZ; IC50 [2]: 470 µM; cytotoxicity (in words) [2]: much less active than TMZ

**Q.** What does the source list for `CC(C)n1nnc2c(C(N)=O)ncn2c1=O` [Compound 4]?
**A.** cytotoxicity (in words) ([1]; 7 days): inactive; cytotoxicity (in words) [2]: inactive

**Q.** What does the source list for `CC(C)(C)n1nnc2c(C(N)=O)ncn2c1=O` [Compound 5]?
**A.** cytotoxicity (in words) ([1]; 7 days): inactive; cytotoxicity (in words) [2]: inactive

**Q.** Which results are given for `CC(C)(C)Cn1nnc2c(C(N)=O)ncn2c1=O` [Compound 6]?
**A.** cytotoxicity (in words) ([1]; 7 days): inactive; cytotoxicity (in words) [2]: inactive

**Q.** Which “brain:serum ratio” value [3] does the source give for `C#CCn1nnc2c(C(N)=O)ncn2c1=O` [Compound 10] here?
**A.** 0.06 ± 0.01 ng/g:ng/mL

**Q.** What about the “efficacy in an intracranial efficacy model (in words)” value [4] of the same compound?
**A.** limited efficacy

**Q.** And the IC50 [1, 24]?
**A.** 77 µM

**Q.** What about the IC50 ([5]; all cell lines of the expanded GBM panel) of the same compound?
**A.** < 100 µM

**Q.** And the half-life ([6]; PBS pH 7.4, 37 °C)?
**A.** ~ 30 min

**Q.** And the “hydrolytic stability, percentage of prodrug remaining after 2 h” value ([6]; PBS pH 7.4, 37 °C)?
**A.** 8%

**Q.** And the IC50 [2]?
**A.** 29 µM

**Q.** Which IC50 [1, 24] does the source give for `CC#CCn1nnc2c(C(N)=O)ncn2c1=O` [Compound 19] here?
**A.** 110 µM

**Q.** And the IC50 [2]?
**A.** 37 µM

**Q.** And the “DNA alkylation (in words)” value [7]?
**A.** Trace DNA alkylation

**Q.** And the “DNA interstrand cross-linking (in words)” value [7]?
**A.** definitively absent

**Q.** With `COS(C)(=O)=O` [MMS, methylmethanesulfonate] as the compound, how does the “DNA alkylation (in words)” value [7] read?
**A.** cause DNA streaking

**Q.** Which results are given for `NC(=O)c1ncn2c(=O)n(CCCl)nnc12` [MTZ, mitozolomide]?
**A.** cytotoxicity (in words) ([1]; 7 days): robust cytotoxicity; cytotoxicity (in words) [2]: robust cytotoxicity

**Q.** For `Cn1nnc2c(C(N)=O)ncn2c1=O` [TMZ, temozolomide], which IC50 ([8]; Homo sapiens) is on record?
**A.** > 1000 µM

**Q.** What about the “effect of MGMT inhibitor pretreatment on cell death” value ([8]; MGMT-expressing, MGMT inhibitor) of the same compound?
**A.** cell death potentiation

**Q.** And the half-life in vitro [9]?
**A.** 1.5 to 2 h

**Q.** And the IC50 [10]?
**A.** 460 µM

**Q.** And the “effect of MGMT inhibitor pretreatment on cell death” value [11]?
**A.** cell death potentiation

**Q.** And the “white blood cell, lymphocyte and neutrophil counts (in words)” value [12]?
**A.** depletions in white blood cells, lymphocytes, and neutrophils

**Q.** What about the “mutagenicity (in words)” value [13] of the same compound?
**A.** highly mutagenic

**Q.** What about the revertant colonies ([13]; wells per 96) of the same compound?
**A.** 95/96

**Q.** What about the “effect of MGMT inhibitor pretreatment on cytotoxicity” value ([14]; HCT116 pretreated with O6BG) of the same compound?
**A.** negligible potentiation

**Q.** And the IC50 ([14]; Homo sapiens, HCT-116, 168 h)?
**A.** > 800 µM

**Q.** What about the “half-life in vivo (t1/2)” value ([15]; human patients, human pharmacokinetics) of the same compound?
**A.** 1.5 to 2 h

**Q.** And the “cerebral spinal fluid concentration as percentage of plasma concentration” value ([15]; humans, average)?
**A.** about 20%

**Q.** What about the “O6-alkyl-2′-deoxyguanosine adducts (O6-Me-dG for TMZ, O6-Prop-dG for CPZ)” value [16] of the same compound?
**A.** dose-dependent increase

**Q.** What about the overall patient survival [17] of the same compound?
**A.** 15 months

**Q.** What about the “survival benefit vs RT alone” value [17] of the same compound?
**A.** ≤ 8 month

**Q.** What about the O6-dG alkylation adducts [18] of the same compound?
**A.** dose-dependent increase in methyl adducts

**Q.** What about the IC50 ([1]; Homo sapiens, 168 h) of the same compound?
**A.** > 550 µM

**Q.** And the “loss of activity in T98G relative to U87” value ([1]; IC50 T98G vs U87)?
**A.** > 10 fold

**Q.** And the “effect of MGMT inhibitor pretreatment on cell death” value ([1]; T98G pretreated (3 h) with O6BG vs non-pretreated)?
**A.** dramatic potentiation of cell death

**Q.** And the “difference in IC50 values between MGMT-negative and positive cell lines” value ([5]; expanded GBM panel)?
**A.** > 6 fold

**Q.** And the “revertant (mutated) colonies” value [19]?
**A.** 35/96

**Q.** And the “effect of MGMT inhibitor pretreatment on cell death” value ([20]; GL261 MGMT+ pre-treated with lomeguatrib)?
**A.** potentiation of cell death

**Q.** What about the IC50 ([20]; Mus musculus, GL261, 168 h) of the same compound?
**A.** > 1000 µM

**Q.** What about the “hydrolytic stability, percentage of prodrug remaining after 2 h” value ([6]; PBS pH 7.4, 37 °C) of the same compound?
**A.** 40%

**Q.** What about the half-life at 100 μM ([6]; PBS, pH 7.4) of the same compound?
**A.** ~1.5 h

**Q.** What about the O6-dG alkylation adducts [21] of the same compound?
**A.** dose-dependent increase in methyl adducts

**Q.** And the IC50 [22]?
**A.** 120 µM

**Q.** What about the “DNA alkylation (in words)” value [7] of the same compound?
**A.** cause DNA streaking

**Q.** And the “reported MTD” value [23]?
**A.** ~ 66 mg/kg

**Q.** Which results are given for `C=CC=O` [acrolein]?
**A.** DNA alkylation (in words) [7]: no evidence of alkylation; DNA interstrand cross-linking (in words) [7]: interstrand cross-linking

**Q.** Which “DNA interstrand cross-linking (in words)” value [7] does the source give for `N.N.[Cl][Pt][Cl]` [cisplatin] here?
**A.** prevent the full denaturation of double-stranded DNA
